The source made the active and inactive calls. The rule behind the calls is not given here.
Key:
Mus musculus = organism: Mus musculus; assay: Selectivity ratio of EC50 for GAL4-fused mouse RARalpha LBD expressed in COS-7 cells to EC50 for GAL4-fused mouse RARbeta-LBD expressed in COS-7 cells; format: cell-based
[1] = biological target: T1, Retinoic acid receptor gamma (Mus musculus, UniProt P18911); assay: Transactivation of GAL4-fused mouse RARgamma-LBD expressed in COS-7 cells after 24 hrs by bright-Glo reagent based assay; format: cell-based
T1 sequence (P18911 whole entry): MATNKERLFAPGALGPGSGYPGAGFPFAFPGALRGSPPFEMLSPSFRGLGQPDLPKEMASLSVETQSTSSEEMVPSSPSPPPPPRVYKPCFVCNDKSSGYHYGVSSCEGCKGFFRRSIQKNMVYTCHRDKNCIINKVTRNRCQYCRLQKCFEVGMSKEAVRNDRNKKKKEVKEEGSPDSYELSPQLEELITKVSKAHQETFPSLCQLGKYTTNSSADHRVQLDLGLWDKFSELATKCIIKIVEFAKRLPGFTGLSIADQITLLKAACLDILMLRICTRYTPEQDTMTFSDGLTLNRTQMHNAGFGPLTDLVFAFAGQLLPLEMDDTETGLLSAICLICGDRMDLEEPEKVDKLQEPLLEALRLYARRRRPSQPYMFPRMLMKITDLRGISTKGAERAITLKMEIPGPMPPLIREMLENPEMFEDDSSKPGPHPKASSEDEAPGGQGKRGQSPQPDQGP
In short: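 Transactivation assays with mouse RAR α, β and γ ligand binding domains; values usually from three separate experiments, with error about 20% of the mean.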

Salmonella typhimurium [2] = assay: Toxicity in Salmonella typhimurium TA1535 at 100 uM; format: organism-based; conditions: salmonella enterica subsp. enterica serovar typhimurium
In short: (§1)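 Bacterial cytotoxicity testing up to 100 μM.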

Salmonella typhimurium [3] = assay: Toxicity in Salmonella typhimurium TA100 at 100 uM; format: organism-based; conditions: salmonella enterica subsp. enterica serovar typhimurium; in short: as §1
Rattus norvegicus [4] = assay: Neuroprotective activity in avulsed rat model assessed as reduction in latency for time taken to sense and remove the tape from the paw of the lesioned forelimbs at 3 mg/kg, po administered every other day for 4 weeks; format: functional, organism-based
In short: (§2)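 Rats with avulsion injury given 3 mg/kg orally three times a week, every other day; sensory and locomotor function assessed. Mean of n = 8; two-way repeated-measures ANOVA with Tukey's post-hoc test.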

[5] = Drug uptake in Sprague-Dawley rat plasma at 1 to 10 mg/kg, po measured after 8 hrs by LC-MS/MS analysis; format: ADME, organism-based; conditions: in vivo
In short: (§3)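 Oral dosing to rats; brain tissue and plasma levels compared 8 h after dosing.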

[6] = Genotoxicity in Salmonella typhimurium TA98 at 100 uM by Ames test; format: toxicity; conditions: salmonella enterica subsp. enterica serovar typhimurium
In short: (§4)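 Ames test in three bacterial strains.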

CHO-MG = assay: Agonist activity at RARbeta in CHO-MG cells assessed as increase in neurite length after 24 hrs by immunostaining based assay; format: cell-based; conditions: Cricetulus griseus
In short: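 Cerebellar neurons cultured on a CHO-MAG cell monolayer; 24 hr exposure to vehicle or agonist at 1×10^-8 – 1×10^-6 M. Neurite outgrowth read by immunostaining and neurite length quantification; means of 3 independent experiments; Student's t-test, vehicle versus highest dose.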

[7] = Drug uptake in Sprague-Dawley rat brain at 1 to 10 mg/kg, po measured after 8 hrs by LC-MS/MS analysis; format: ADME, organism-based; conditions: in vivo; in short: as §3
Rattus norvegicus [8] = assay: Neuroprotective activity in avulsed rat model assessed as reduction in number of foot slips in a horizontal ladder by injured forelimb at 3 mg/kg, po administered every other day for 4 weeks; format: functional, organism-based; in short: as §2
Salmonella typhimurium [9] = assay: Toxicity in Salmonella typhimurium TA98 at 100 uM; format: organism-based; conditions: salmonella enterica subsp. enterica serovar typhimurium; in short: as §1
[10] = biological target: Voltage-gated inwardly rectifying potassium channel KCNH2 (Homo sapiens, UniProt Q12809); assay: Displacement of [3H]astemizole from human ERG at 10 uM
Sequence of Voltage-gated inwardly rectifying potassium channel KCNH2 (Q12809 whole entry): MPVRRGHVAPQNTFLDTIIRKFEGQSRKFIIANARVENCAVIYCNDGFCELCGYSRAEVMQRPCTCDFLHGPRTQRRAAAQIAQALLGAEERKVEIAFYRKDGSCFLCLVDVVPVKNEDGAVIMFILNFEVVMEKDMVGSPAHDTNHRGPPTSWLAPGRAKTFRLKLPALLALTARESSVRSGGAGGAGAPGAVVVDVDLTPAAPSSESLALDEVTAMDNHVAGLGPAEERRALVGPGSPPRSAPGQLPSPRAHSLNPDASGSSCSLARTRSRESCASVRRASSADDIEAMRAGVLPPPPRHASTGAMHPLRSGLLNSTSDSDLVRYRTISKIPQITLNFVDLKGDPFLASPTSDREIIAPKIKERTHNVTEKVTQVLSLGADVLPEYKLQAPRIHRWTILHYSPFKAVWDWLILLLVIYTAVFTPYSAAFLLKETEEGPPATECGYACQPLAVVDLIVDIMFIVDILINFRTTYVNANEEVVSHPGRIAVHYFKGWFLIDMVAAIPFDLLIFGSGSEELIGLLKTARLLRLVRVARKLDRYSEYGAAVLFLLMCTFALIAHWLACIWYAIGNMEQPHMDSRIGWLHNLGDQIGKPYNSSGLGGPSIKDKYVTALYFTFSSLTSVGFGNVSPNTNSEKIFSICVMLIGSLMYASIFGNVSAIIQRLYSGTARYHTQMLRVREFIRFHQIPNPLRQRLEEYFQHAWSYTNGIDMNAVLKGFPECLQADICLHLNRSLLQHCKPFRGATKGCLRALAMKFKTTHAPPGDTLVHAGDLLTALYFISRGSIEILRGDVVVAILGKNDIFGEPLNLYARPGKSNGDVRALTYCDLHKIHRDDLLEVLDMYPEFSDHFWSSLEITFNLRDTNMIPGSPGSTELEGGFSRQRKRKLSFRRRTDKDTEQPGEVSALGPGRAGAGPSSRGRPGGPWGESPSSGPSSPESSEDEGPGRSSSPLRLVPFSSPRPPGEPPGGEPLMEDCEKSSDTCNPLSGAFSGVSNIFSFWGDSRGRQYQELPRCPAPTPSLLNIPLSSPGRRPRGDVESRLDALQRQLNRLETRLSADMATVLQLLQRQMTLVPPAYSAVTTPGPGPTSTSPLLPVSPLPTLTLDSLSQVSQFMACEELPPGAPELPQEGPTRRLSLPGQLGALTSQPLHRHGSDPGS
In short: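 HERG channel binding assay at 10 μM.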

HepG2 = assay: Cytotoxicity against human HepG2 cells at 50 uM; format: cell-based; conditions: hepg2, 50 µM
In short: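 HepG2 cell toxicity assay; highest concentration tested 50 μM.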

CHO-K1 [11] = assay: Genotoxicity in CHOK1 cells in presence of S9 fraction by micronucleus test; format: toxicity, cell-based, Cricetulus griseus; conditions: chinese hamster
In short: (§5)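 In vitro micronucleus test in CHO-K1 cells, run both with and without S9.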

[12] = Genotoxicity in Salmonella typhimurium TA1535 at 100 uM by Ames test; format: toxicity; conditions: salmonella enterica subsp. enterica serovar typhimurium; in short: as §4
CHO-K1 [13] = assay: Genotoxicity in CHOK1 cells in absence of S9 fraction by micronucleus test; format: toxicity, cell-based, Cricetulus griseus; conditions: chinese hamster; in short: as §5
[14] = Fraction absorbed in Sprague-Dawley rat at 1 to 10 mg/kg, po by LC-MS/MS analysis; format: ADME, organism-based; conditions: in vivo, read-out: Fabs
In short: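 Rats: oral doses of 1, 3 and 10 mg/kg in 8% ethanol/92% PEG-400; iv reference 0.5 mg/kg in 4% DMSO, 38% PEG-400, 58% (0.9%) NaCl. Fraction absorbed is the mean over the three oral doses relative to the iv dose.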

[15] = Genotoxicity in Salmonella typhimurium TA100 at 100 uM by Ames test; format: toxicity; conditions: salmonella enterica subsp. enterica serovar typhimurium; in short: as §4

Row | EC50 [1] [µM] | SMILES | Ratio EC50 (Mus musculus) | other results
1 | – | Cc1ccc(C)c2oc(-c3nc(-c4ccc(C(=O)O)cc4)no3)nc12 | 10 | –
2 | 30 | CCOc1c(Cl)cc(C(=O)Nc2ccc(C(=O)O)cc2)cc1Cl | – | –
3 | – | Cc1cc(C(=O)O)ccc1-c1noc(-c2cc3c(C)ccc(C)c3o2)n1 | 13 | –
4 | – | O=C(O)c1ccc(-c2noc(-c3cc4c(C(F)(F)F)ccc(F)c4o3)n2)cc1 | 7.6 | –
5 | 0.0054 | CCOc1c(Cl)cc(-c2noc(-c3ccc(C(=O)O)cc3)n2)cc1Cl | – | –
6 | 0.045 | CCOc1c(Cl)cc(-c2cnc(-c3ccc(C(=O)O)cc3)o2)cc1Cl | – | –
7 | – | Cc1ccc(C)c2oc(-c3nc(-c4ccc(C(=O)O)cc4)no3)cc12 | 13 | Activity (Salmonella typhimurium [2]): Non-Toxic; Activity (Salmonella typhimurium [3]): Non-Toxic; Activity (Rattus norvegicus [4]): Active; Drug uptake [5]: Active; Activity [6]: Non-Toxic; Activity (CHO-MG): Dose-dependent effect; Drug uptake [7]: Active; Activity (Rattus norvegicus [8]): Active; Activity (Salmonella typhimurium [9]): Non-Toxic; inhibition (INH) [10]: Not Active; Activity (HepG2): Non-Toxic; Activity (CHO-K1 [11]): Non-Toxic; Activity [12]: Non-Toxic; Activity (CHO-K1 [13]): Non-Toxic; Fa [14]: 80%; Activity [15]: Non-Toxic
8 | 0.15 | CCOc1c(Cl)cc(-c2nnc(-c3ccc(C(=O)O)cc3)o2)cc1Cl | – | –
9 | – | CC(C)(C)c1cc(-c2nc(-c3ccc(C(=O)O)cc3)no2)cc(C(C)(C)C)c1 | 2.8 | –
10 | – | Cc1ccc(C)c2oc(-c3nc(-c4ccc(C(=O)O)c(F)c4)no3)cc12 | 7.3 | –
11 | 0.16 | CCOc1c(Cl)cc(-c2csc(-c3ccc(C(=O)O)cc3)n2)cc1Cl | – | –
12 | – | Cc1ccc(C)c2sc(-c3nc(-c4ccc(C(=O)O)cc4)no3)cc12 | 9 | –
13 | – | CC1(C)CCC(C)(C)c2cc(-c3nc(-c4ccc(C(=O)O)cc4)no3)ccc21 | 17 | –
14 | – | Cc1cc(-c2noc(-c3cc4c(C)ccc(C)c4o3)n2)ccc1C(=O)O | 6.4 | –
15 | – | CCCCOCCOc1nc(-c2ccc(C(=O)O)c(F)c2)sc1C | 5.8 | –
16 | – | Cc1ccc(C)c2oc(-c3nc(-c4ccc(C(=O)O)cc4F)no3)cc12 | 5.5 | –
